Results published in ChEMBL document CHEMBL4265954, “Discovery of potent liver-selective stearoyl-CoA desaturase-1 (SCD1) inhibitors, thiazole-4-acetic acid derivatives, for the treatment of diabetes, hepatic steatosis, and obesity” (Eur J Med Chem, 2018).

Key:
[1] = Inhibition of acetyl-CoA acetyltransferase (unknown origin); design: species or system Homo sapiens
Stearoyl-CoA desaturase = biological target: T1, Stearoyl-CoA desaturase (Homo sapiens, UniProt O00767); experiment: Inhibition of recombinant human SCD1 expressed in baculovirus expression system assessed as reduction in [3H]H2O production using stearoyl [9,10-3H]CoA as substrate in presence of NADH incubated for 30 mins by scintillation counting method
T1 sequence (O00767 whole entry): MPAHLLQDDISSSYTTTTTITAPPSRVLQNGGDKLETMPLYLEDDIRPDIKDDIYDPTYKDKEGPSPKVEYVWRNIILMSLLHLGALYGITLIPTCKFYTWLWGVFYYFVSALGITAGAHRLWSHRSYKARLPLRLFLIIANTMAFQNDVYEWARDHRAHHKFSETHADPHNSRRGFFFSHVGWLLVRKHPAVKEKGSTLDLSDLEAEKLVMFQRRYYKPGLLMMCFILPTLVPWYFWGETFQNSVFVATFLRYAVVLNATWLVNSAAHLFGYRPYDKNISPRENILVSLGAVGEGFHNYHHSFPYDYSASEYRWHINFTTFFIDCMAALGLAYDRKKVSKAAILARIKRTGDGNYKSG
In short: (§1)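 Desaturation of [9,10-3H]stearoyl-CoA measured as released [3H]H2O. Water was separated from charcoal-adsorbed substrate by filtration and counted by scintillation. Remaining activity = (compound − background)/(control − background). DMSO wells served as control and pre-stopped wells as background. IC50 was interpolated from the two points bracketing 50%.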

Acyl-CoA desaturase 1 = biological target: T2, Acyl-CoA desaturase 1 (Mus musculus, UniProt P13516); experiment: Inhibition of mouse liver microsome SCD assessed as reduction in [3H]H2O production using stearoyl [9,10-3H]CoA as substrate in presence of NADH incubated for 30 mins by scintillation counting method; format: microsomes; in short: as §1
T2 sequence (P13516 whole entry): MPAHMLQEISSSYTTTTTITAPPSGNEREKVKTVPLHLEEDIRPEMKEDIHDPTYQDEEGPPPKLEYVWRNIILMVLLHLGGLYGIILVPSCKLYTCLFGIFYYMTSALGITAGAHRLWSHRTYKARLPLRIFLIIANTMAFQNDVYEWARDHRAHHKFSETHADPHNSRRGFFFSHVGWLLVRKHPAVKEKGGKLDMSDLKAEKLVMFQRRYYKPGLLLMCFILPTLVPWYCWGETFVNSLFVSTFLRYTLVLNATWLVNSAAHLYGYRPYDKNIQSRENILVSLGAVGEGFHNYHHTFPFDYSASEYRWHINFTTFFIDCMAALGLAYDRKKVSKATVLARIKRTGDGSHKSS

[2] = biological target: Acyl-CoA (8-3)-desaturase (Homo sapiens, UniProt O60427); experiment: Inhibition of delta-5 fatty acid desaturase (unknown origin)
Mus musculus [3] = experiment: Ex vivo inhibition of SCD1 in C57BL/6J mouse liver assessed as residual activity at 10 mg/kg, po treated for 24 hrs followed by incubation with [14C]stearoyl-CoA substrate for 10 mins by TLC assay relative to control; format: functional
In short: (§2)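 Male 6-week-old C57BL/6J mice dosed orally as a suspension in 0.5% methylcellulose. Liver or eyelid was taken 6 or 24 h later and homogenized in 100 mM Tris-HCl pH 7.4 with 0.25 M sucrose. S9 was obtained at 10,000 × g, 4 °C. S9 was incubated with [14C]stearoyl-CoA, NADH, MgCl2 and cytochrome b5 at room temperature, 10 min for liver and 30 min for eyelid. Lipids were saponified and run on AgNO3 TLC to quantify stearate and oleate. Result is % of vehicle control.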

Mus musculus [4] = experiment: Ex vivo inhibition of SCD1 in C57BL/6J mouse liver assessed as residual activity at 1 mg/kg, po treated for 6 hrs followed by incubation with [14C]stearoyl-CoA substrate for 10 mins by TLC assay relative to control; format: functional; in short: as §2
Mus musculus [5] = experiment: Ex vivo inhibition of SCD1 in C57BL/6J mouse eyelid assessed as residual activity at 100 mg/kg, po treated for 24 hrs followed by incubation with [14C]stearoyl-CoA substrate for 30 mins by TLC assay relative to control; format: organism-based; in short: as §2
Mus musculus [6] = experiment: Ex vivo inhibition of SCD1 in C57BL/6J mouse eyelid assessed as residual activity at 1 mg/kg, po treated for 6 hrs followed by incubation with [14C]stearoyl-CoA substrate for 30 mins by TLC assay relative to control; format: organism-based; in short: as §2

Acyl-CoA (8-3)-desaturase, sequence (O60427 whole entry): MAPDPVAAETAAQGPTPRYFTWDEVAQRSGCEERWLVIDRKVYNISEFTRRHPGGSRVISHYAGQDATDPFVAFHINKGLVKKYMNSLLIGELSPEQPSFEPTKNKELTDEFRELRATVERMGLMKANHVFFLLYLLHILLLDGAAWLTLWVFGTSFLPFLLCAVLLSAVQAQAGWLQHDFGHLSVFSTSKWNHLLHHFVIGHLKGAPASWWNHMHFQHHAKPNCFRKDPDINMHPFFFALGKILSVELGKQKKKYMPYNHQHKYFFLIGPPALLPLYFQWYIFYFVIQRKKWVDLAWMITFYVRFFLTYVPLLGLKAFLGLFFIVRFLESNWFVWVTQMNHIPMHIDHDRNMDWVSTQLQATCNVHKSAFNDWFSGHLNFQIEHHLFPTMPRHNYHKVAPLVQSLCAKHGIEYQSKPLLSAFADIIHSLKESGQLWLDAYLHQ

Row | Structure (SMILES) | IC50 (Stearoyl-CoA desaturase) [nM] | Activity (Mus musculus [6]) [%] | Activity (Mus musculus [4]) [%] | other results
1 | O=C(Nc1ccncc1)c1ccc(COc2ccccc2Cl)cc1 | 1400 |  |  | IC50 [1]: > 30000 nM; IC50 (Acyl-CoA desaturase 1): 510 nM; IC50 [2]: > 30000 nM
2 | CCCCCCCCc1ccccc1NCc1ccc(C(=O)Nc2nc(CC(=O)O)cs2)cc1 | 4.5 | 127 | 15 | Activity (Mus musculus [3]): 74%; Activity (Mus musculus [5]): 71%
3 | CCCCCCc1ccccc1NCc1ccc(C(=O)Nc2nc(CCO)cs2)s1 | 4.5 | 104 | 12 | Activity (Mus musculus [3]): 12%; Activity (Mus musculus [5]): 4%
4 | O=C(O)Cc1csc(NC(=O)c2ccc(CNc3ccccc3-c3ccccc3)cc2)n1 | 8.7 | 187 | 74 | 
5 | O=C(O)Cc1csc(NC(=O)c2ccc(CNc3ccccc3Cc3ccccc3)cc2)n1 | 5.5 | 76 | 18 | Activity (Mus musculus [3]): 53%; Activity (Mus musculus [5]): 100%
6 | CCCCCCc1ccccc1NCc1ccc(C(=O)Nc2nc(CC(=O)O)cs2)s1 | 4.8 | 88 | 12 | Activity (Mus musculus [3]): 13%; Activity (Mus musculus [5]): 52%
7 | CCCCCCc1ccccc1NCc1ccc(C(=O)Nc2nc(CC(=O)O)cs2)cc1 | 3 | 119 | 31 | 
8 | CC(C)CCc1ccccc1NCc1ccc(C(=O)Nc2nc(CC(=O)O)cs2)s1 | 6.7 | 160 | 19 | Activity (Mus musculus [3]): 34%; Activity (Mus musculus [5]): 84%
9 | CCCCCCCCc1ccccc1NCc1ccc(C(=O)Nc2nc(CC(=O)O)cs2)s1 | 17 | 77 | 7 | Activity (Mus musculus [3]): 11%; Activity (Mus musculus [5]): 8%
10 | Cc1csc(NC(=O)c2ccc(CNc3cccc(Cl)c3)cc2)n1 | 18 |  |  | 
11 | O=C(O)Cc1csc(NC(=O)c2ccc(CNc3ccccc3Cc3ccccc3)s2)n1 | 7.5 | 128 | 22 | Activity (Mus musculus [3]): 20%; Activity (Mus musculus [5]): 76%
12 | Cc1csc(NC(=O)c2ccc(CNc3ccccc3C)nc2)n1 | 310 |  |  | 
13 | Cc1csc(NC(=O)c2ccc(CNc3ccccc3C)cn2)n1 | 46 |  |  | 
14 | O=C(O)Cc1csc(NC(=O)c2ccc(CNc3ccccc3C(F)(F)F)s2)n1 | 9 | 124 | 51 | 
15 | Cc1csc(NC(=O)c2ccc(COc3ccccc3Cl)cc2)n1 | 150 |  |  | 
16 | Cc1csc(NC(=O)c2ccc(CNc3ccccc3)cc2)n1 | 95 |  |  | 
17 | CCCCc1ccccc1NCc1ccc(C(=O)Nc2nc(CC(=O)O)cs2)cc1 | 5.5 | 74 | 76 | 
18 | CC(C)CCc1ccccc1NCc1ccc(C(=O)Nc2nc(CC(=O)O)cs2)cc1 | 4.8 | 68 | 19 | 
19 | Cc1csc(NC(=O)N2CCC(CNc3ccccc3C(F)(F)F)CC2)n1 | 30 |  |  | 
20 | Cc1csc(NC(=O)c2ccc(CNc3ccc(Cl)cc3)cc2)n1 | 760 |  |  | 

More lines, main results first:

Row | IC50 (Stearoyl-CoA desaturase) [nM] | Activity (Mus musculus [6]) [%] | Structure (SMILES) | Activity (Mus musculus [4]) [%] | other results
21 | 4.1 |  | Cc1csc(NC(=O)c2ccc(CNc3ccccc3C(F)(F)F)cc2)n1 |  | 
22 | 5.3 | 63 | CC(C)CCc1ccccc1NCc1ccc(C(=O)Nc2nc(CCO)cs2)cc1 | 26 | 
23 | 9.2 |  | Cc1csc(NC(=O)c2ccc(CNc3ccccc3Cl)cc2)n1 |  | 
24 | 5.1 | 33 | O=C(Nc1nc(CO)cs1)c1ccc(CNc2ccccc2C(F)(F)F)s1 | 9 | 
25 | 13 | 132 | O=C(O)Cc1csc(NC(=O)c2ccc(CNc3ccccc3Cl)cc2)n1 | 72 | 
26 | 31 |  | O=C(Nc1nc(CCCO)c(CCO)s1)c1ccc(CNc2ccccc2C(F)(F)F)cc1 |  | 
27 | 6.4 | 74 | O=C(Nc1nc(CCO)cs1)c1ccc(CNc2ccccc2Cl)cc1 | 29 | Activity (Mus musculus [3]): 66%; Activity (Mus musculus [5]): 35%
28 | 3 | 94 | CCCCc1ccccc1NCc1ccc(C(=O)Nc2nc(CCO)cs2)cc1 | 61 | 
29 | 3.8 |  | O=C(Nc1ncc(CCO)s1)c1ccc(CNc2ccccc2C(F)(F)F)cc1 |  | 
30 | 4.3 | 37 | O=C(Nc1nc(CO)cs1)c1ccc(CNc2ccccc2Cl)cc1 | 12 | 
31 | 6.3 |  | O=C(O)CCc1csc(NC(=O)c2ccc(CNc3ccccc3C(F)(F)F)cc2)n1 |  | 
32 | 4.2 | 136 | O=C(Nc1nc(CCO)cs1)c1ccc(CNc2ccccc2C(F)(F)F)cc1 | 33 | 
33 | 5.2 | 75 | O=C(Nc1nc(CCCO)cs1)c1ccc(CNc2ccccc2C(F)(F)F)cc1 | 64 | 
34 | 3600 |  | Cc1csc(NC(=O)c2ccc(CNc3ccccc3C(=O)O)cc2)n1 |  | 
35 | > 10000 |  | Cc1ccccc1NCc1ccc(C(=O)Nc2nc(C(=O)O)cs2)cc1 |  | 
36 | 2.8 |  | O=C(Nc1ncc(CO)s1)c1ccc(CNc2ccccc2C(F)(F)F)cc1 |  | 
37 | 3.2 | 29 | CCCCc1ccccc1NCc1ccc(C(=O)Nc2nc(CO)cs2)cc1 | 10 | 
38 | 8.9 |  | CCCc1ccccc1NCc1ccc(C(=O)Nc2nc(C)cs2)cc1 |  | 
39 | 8.1 |  | O=C(Nc1ncc(C(=O)O)s1)c1ccc(CNc2ccccc2C(F)(F)F)cc1 |  | 
40 | 570 |  | O=C(O)CCc1cnc(NC(=O)c2ccc(CNc3ccccc3C(F)(F)F)cc2)s1 |  | 
41 | 9.7 |  | Cc1csc(NC(=O)c2ccc(CNc3ccccc3C(F)(F)F)s2)n1 |  | 
42 | 3.9 | 171 | O=C(Nc1nc(CCO)cs1)c1ccc(CNc2ccccc2C(F)(F)F)s1 | 10 | Activity (Mus musculus [3]): 27%; Activity (Mus musculus [5]): 8%
43 | 3.8 | 73 | O=C(Nc1nc(CO)cs1)c1ccc(CNc2ccccc2C(F)(F)F)cc1 | 20 | Activity (Mus musculus [3]): 53%; Activity (Mus musculus [5]): 0%
44 | 5.1 | 107 | O=C(O)Cc1csc(NC(=O)c2ccc(CNc3ccccc3C(F)(F)F)cc2)n1 | 98 | 
45 | 2700 |  | O=C(O)CCCc1csc(NC(=O)c2ccc(CNc3ccccc3C(F)(F)F)cc2)n1 |  | 
46 | 58 |  | O=C(O)Cc1cnc(NC(=O)c2ccc(CNc3ccccc3C(F)(F)F)cc2)s1 |  | 
47 | 22 |  | O=C(Nc1nc(CO)c(C(=O)O)s1)c1ccc(CNc2ccccc2C(F)(F)F)cc1 |  | 
48 | 260 |  | O=C(Nc1ncc(CCCO)s1)c1ccc(CNc2ccccc2C(F)(F)F)cc1 |  | 
49 | 14 |  | Cc1ccccc1NCc1ccc(C(=O)Nc2nc(CC(=O)O)cs2)cc1 |  | 
